Screens: PubChem BioAssay, several laboratories
Compounds with a hit are over-represented: about 2.1% of the library has one in this group of screens.
SMARCA2 act = SMARCA2 (BRM) function activators, primary screen, cell-based, luminescence, high throughput; 370,000 compounds, 1% hits; MG213 cells, MMTV-luciferase reporter, dexamethasone, overnight; activation, % at 9.1 µM; AID 652017, 2013; in the data active = activation above about 7.8%;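 note: 0% = vehicle wells and 100% = reference activator wells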
CFTR F508del cor = F508del CFTR correction, initial screen, CFBE line, single point; AID 720511, 2013; CFBE cells, YFP halide quenching; stimulated with forskolin plus potentiator P3; % fluorescence drop versus neutral controls; activity (quench increase), % at 7.58 µM; 350,000 compounds, 0.36% hits;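 active = mean added fluorescence quench of at least 8% versus neutral control, with both replicates also reaching 8%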;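 note: cells transiently co-express mutant CFTR-F508del with the halide-sensitive YFP; corrector assay measuring rescue of mutant channel to the surface after 24 h compound exposure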
MC4R antag cAMP = MC4R antagonists of cAMP signaling, primary screen, cell-based, TR-FRET, antagonist arm of biased-ligand search. 360,000 compounds, 0.48% hits. inhibition, % at 6.5 µM. MC4R-expressing cells, MTII-stimulated cAMP, LANCE TR-FRET. AID 540295, 2011;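 active = inhibition above its plate's cutoff, the mean of tested wells on that plate plus 3 SD, cut at about 29% in these data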;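 note: 0% = Melanotan II alone and 100% = Melanotan II plus saturating MCL0020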
Target sequence (P32245 whole entry, looked up): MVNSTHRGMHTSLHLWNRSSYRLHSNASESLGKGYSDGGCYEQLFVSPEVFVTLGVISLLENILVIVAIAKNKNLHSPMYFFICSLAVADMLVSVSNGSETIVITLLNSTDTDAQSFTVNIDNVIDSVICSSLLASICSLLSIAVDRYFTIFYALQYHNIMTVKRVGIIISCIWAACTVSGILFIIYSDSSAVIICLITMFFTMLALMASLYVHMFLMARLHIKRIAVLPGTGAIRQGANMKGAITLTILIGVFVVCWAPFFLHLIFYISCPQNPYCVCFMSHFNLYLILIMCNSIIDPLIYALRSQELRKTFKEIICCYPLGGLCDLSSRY
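Test system: U2OS cells stably expressing human melanocortin 4 receptor (MC4R); also added: Melanotan II challenge; compound: 6.5 µM single dose; timing: 30-min compound preincubation, 1-h Melanotan II challenge, 1-h detection, room temperature; signal: Eu-cAMP/anti-cAMP TR-FRET, emission 671 nm; repeats: one well per compound, no replicates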
MC4R barr agon = MC4R agonists recruiting beta-arrestin, primary screen, cell-based, luminescence, agonist arm of biased-ligand search; Melanocortin receptor 4 (Homo sapiens), P32245; U2OS MC4R beta-arrestin complementation; percent of melanotan II response, DMSO zero; activation, % at 8.9 µM; 360,000 compounds, 0.98% hits;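 active = activation above a per-plate cutoff, the mean activation of sample wells on that plate plus 3 SD, cut at about 8% in these data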
Numbers without * were called inactive; ? = inconclusive; nt = no result given; ! = not active in a repeat.

SMILES | SMARCA2 act | CFTR F508del cor | MC4R antag cAMP | MC4R barr agon
Clc1cccc(Cl)c1CSc1nnc(-c2ccncc2)s1 | -2 | -1 | 7 | 31*
COc1ccc(NC(=O)C(=O)c2cn(CC(=O)N3CCCC3)c3ccccc23)cc1OC | -2 | 9.3* | -6 | 0
Cc1ccc(C(=O)/C=C/Nc2ccc3c(c2)OCO3)cc1 | 3 | nt | 5 | 12*
CC(=Nc1ccccc1O)c1sc2ccccc2c1O | 1 | 10* | -2 | 0
O=C(COc1cccc(Cl)c1)N/N=C\c1cc2ccccc2nc1Cl | -3 | nt | 5 | 9.0*
C/C(N)=C(/C#N)C(=O)CSc1nnc(-c2ccc(OC(F)F)cc2)o1 | 6 | 1 | 11 | 1
COc1cccc(-c2ccc([C@H]3[C@@H](CO)N(C(=O)c4ccccn4)[C@H]3C#N)cc2)c1 | nt | 15* | nt | nt
COc1cc(NC(=O)c2cccc(C)c2)ccc1NC(=O)c1cc2ccccc2o1 | -2 | -3 | 8 | 11*
O=C(c1cccs1)c1no[n+]([O-])c1C(=O)c1cccs1 | nt | nt | 5 | 17*
O=C(Cn1ncc(Cl)c(Cl)c1=O)N1CCOCC1 | -11 | ? | 2 | 5
COC(=O)c1sc(NC(=O)c2ccoc2C)nc1C | 0 | nt | 2 | -4
COc1ccc(NC(=O)c2ccc(OCC3CCCO3)cc2)cc1OC (configuration not stated) | 1 | 8.8* | 3 | -1
COCC(=O)N1CCC2(CC1)CN(C(=O)CN1CCOCC1)[C@H](CO)c1c2c2ccc(OC)cc2n1C | nt | -2 | nt | nt
O=C(Nc1ccc(/C=C/c2nc3ccccc3o2)cc1)c1c(F)cccc1F | 4 | nt | 10 | 8.9*
FC(F)(F)c1cccc(NC(=S)N2CCN(c3cccc(C(F)(F)F)c3)CC2)c1 | 1 | nt | 2 | 9.2*
C[C@@H]1CN([C@@H](C)CO)S(=O)(=O)c2ccc(C#Cc3ccccc3F)cc2O[C@@H]1CN(C)C(=O)c1ccc2c(c1)OCO2 | nt | 5 | nt | nt
Cc1cc2c(cc1C)CSC(c1ccccc1O)SC2 | -3 | nt | 11 | -1
CCC(=O)Nc1ccc(Cl)c(NC(=S)NC(=O)c2cc3ccccc3o2)c1 | -3 | 3 | -7 | 8.2*
CCCCC(=O)Nc1nnc(S(=O)(=O)N(CC)c2ccc(OC)cc2)s1 | -4 | -3 | 0 | 3
COc1cc(NC(=O)c2cc(Cl)ccc2Cl)ccc1-c1cc2ccccc2oc1=O | -4 | nt | -2 | 14*
C[C@@H]1CN([C@H](C)CO)C(=O)Cc2cc(NC(=O)Nc3ccccc3)ccc2O[C@@H]1CN(C)C | nt | 1 | nt | nt
COc1ccccc1CCC(=O)OCC(=O)NCc1ccc(OC)c(OC)c1 | 4 | -3 | 17 | 1
COc1ccccc1-c1ccc2n(c1=O)C[C@H]1[C@H](CO)[C@@H](C(=O)NCc3ccccc3F)N[C@@H]21 | nt | 1 | nt | nt
CCc1nnc(NC(=O)Cn2c(=O)oc3ccccc32)s1 | -2 | nt | -2 | -2
COc1cccc(NC(=O)c2cnc(SCC(=O)NCc3ccc4c(c3)OCO4)n(C)c2=O)c1 | 0 | 8.1* | 16 | -5
SMILES | SMARCA2 act | CFTR F508del cor | MC4R antag cAMP | MC4R barr agon
O=C(NCc1ccccc1Cl)c1ccc(-c2ccccc2)cc1 | 0 | nt | 5 | 9.3*
CCOc1ccc(N(CC)C(=O)COc2cc(=O)n(C)c3ccccc23)cc1 | -2 | 8.8* | 1 | 0
COc1cc(-c2cnc3c(NC=O)cc(-c4ccc(C)cc4)cn23)cc(OC)c1OC | 1 | 4 | -34 | 0
COc1cc(/C=C(\C#N)C(=O)N2CCOCC2)ccc1OCc1ccccc1 | -3 | 0 | 19 | -2
COc1cccc(-c2cnc3c(NC=O)cc(-c4ccccc4Oc4ccccc4)cn23)c1 | -3 | 1 | 1 | 8.8*
Cc1noc(C)c1NC(=O)Nc1cccc2c1O[C@H](CN(C)C(=O)Nc1cccc3ccccc13)[C@@H](C)CN([C@H](C)CO)C2=O | nt | -1 | nt | nt
O=C(C[C@@H]1C[C@@H]2c3cc(NS(=O)(=O)c4ccc(F)cc4)ccc3O[C@@H]2[C@H](CO)O1)NC1CCCCC1 | nt | 0 | nt | nt
Cc1ccccc1C(=O)N/N=C/c1ccccn1 | 10* | 1 | -2 | -2
COc1ccc(NC(=O)c2ccc(NC(=O)c3ccncc3)cc2)cc1 | -2 | -3 | 11 | 1
CCCCCCCCCCOC(=O)Cn1c(COc2ccc(Cl)cc2)[n+](C)c2ccccc21 | -5 | -2 | 22 | 17*
O=C(C1=C[C@@H](c2ccccc2)C[C@@H](OCc2ccc(CO)cc2)O1)N1CCN(Cc2ccc3c(c2)OCO3)CC1 | -1 | 8.8*! | 7 | 0
COc1ccc(S(=O)(=O)N2C[C@H](O)COC[C@H]3O[C@H](CC(=O)NCCCN(C)C)CC[C@@H]32)cc1 | nt | -1 | nt | nt
CC(C)Nc1nc(Nc2ccc(C#N)cc2)c2sccc2n1 | -2 | 8.1* | 15 | 0
CN1C(=O)c2cc(NC(=O)c3cscn3)ccc2OC[C@H]2O[C@H](CC(=O)NCC3CC3)CC[C@H]21 | nt | -2 | nt | nt
Cc1cccc(C(=O)Oc2ccccc2/C=N/Nc2ccc([N+](=O)[O-])cc2)c1 | -2 | 2 | 9 | 9.2*
COc1ccc(CCNC(=S)NC(=O)c2c(-c3ccccc3Cl)noc2C)cc1OC | -1 | -2 | 20 | 2
Cc1ccc2nc(-c3ccc(-c4cccc(Cl)c4)cc3)c(NCc3ccccc3)n2c1 | 2 | 5 | 2 | 4
NCC[C@@H]1CC[C@@H](NS(=O)(=O)Cc2ccccc2)[C@H](CO)O1 | nt | -3 | nt | nt
O=C(C[C@H]1CC[C@@H]2[C@H](COC[C@@H](O)CN2CCC(F)(F)F)O1)NCc1ccc(Oc2ccccc2)cc1 | nt | 0 | nt | nt
Cc1nc2ccccc2c(=O)n1Cc1ccco1 | -2 | -1 | 5 | -1
COc1ccc2c(ccc[n+]2[O-])c1 | 0 | -2 | 5 | -1
O=c1c2ccccc2oc2ccc(NCCCN3CCOCC3)cc12 | 6 | 4 | 1 | 0
